Assay results published in ChEMBL document CHEMBL1126800, “Preparation of substituted N-phenyl-4-aryl-2-pyrimidinamines as mediator release inhibitors” (J Med Chem, 1993).

Species: Homo sapiens
Assay: In vitro inhibition of histamine release from human basophils
Type: functional, organism-based
Method in brief: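 Human basophils separated from leukocytes were incubated with test compound, then challenged with anti-IgE or antigen (Lichtenstein method). Histamine release was measured against controls and blanks. IC50 is the concentration lowering histamine release by 50%.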

CCc1cccc(Nc2nccc(-c3ccsc3)n2)c1
IC50 (Homo sapiens): 1100 nM

Cc1cccc(Nc2nccc(-c3ccc(C)o3)n2)c1
IC50 (Homo sapiens): 2000 nM

CC1CCN(c2cccc(Nc3nccc(-c4cccnc4)n3)c2)CC1
IC50 (Homo sapiens): 1200 nM

Cc1cccc(Nc2nccc(-c3ccccn3)n2)c1
IC50 (Homo sapiens): 700 nM

c1ccc(Nc2nccc(-c3ccncc3)n2)cc1
IC50 (Homo sapiens): 900 nM

Fc1cccc(Nc2nccc(-c3ccncc3)n2)c1
IC50 (Homo sapiens): 700 nM

CCc1cccc(Nc2nccc(-c3ccco3)n2)c1
IC50 (Homo sapiens): 9700 nM

Cc1ccsc1-c1ccnc(Nc2ccc(N(C)C)cc2)n1
IC50 (Homo sapiens): 1800 nM

Cc1cc(-c2ccnc(Nc3ccc(N(C)C)cc3)n2)c(C)o1
IC50 (Homo sapiens): 4900 nM

COc1cccc(Nc2nccc(-c3ccccn3)n2)c1
IC50 (Homo sapiens): 200 nM

c1cc(Nc2nccc(-c3ccncc3)n2)cc(-n2ccnc2)c1
IC50: 3900 nM

c1ccc(Nc2nccc(-c3cccnc3)n2)cc1
IC50: 1300 nM

c1ccc(Nc2nccc(-c3cccs3)n2)cc1
IC50 (Homo sapiens): 31700 nM

FC(F)(F)c1cc(Nc2nccc(-c3ccncc3)n2)ccc1-n1ccnc1
IC50 (Homo sapiens): 400 nM

CCN(CC)CCSc1ccc(Nc2nccc(-c3ccncc3)n2)cc1
IC50 (Homo sapiens): 1000 nM

CN(C)c1cccc(Nc2nccc(-c3ccccn3)n2)c1
IC50 (Homo sapiens): 400 nM

COc1cccc(Nc2nccc(-c3ccncc3)n2)c1
IC50 (Homo sapiens): 400 nM

Cc1cccc(Nc2nccc(-c3ccsc3)n2)c1
IC50 (Homo sapiens): 3800 nM

CCN(CC)CCOc1ccc(Nc2nccc(-c3ccccn3)n2)cc1
IC50 (Homo sapiens): > 3000 nM

CN(C)c1ccc(Nc2nccc(-c3ccsc3)n2)cc1
IC50 (Homo sapiens): 2100 nM

NS(=O)(=O)c1cccc(Nc2nccc(-c3cccnc3)n2)c1
IC50 (Homo sapiens): 200 nM

Clc1cccc(Nc2nccc(-c3cccnc3)n2)c1
IC50 (Homo sapiens): 1500 nM

CCc1ccc(Nc2nccc(-c3cc(C)oc3C)n2)cc1
IC50 (Homo sapiens): 19200 nM

Fc1cccc(F)c1Nc1nccc(-c2cccnc2)n1
IC50 (Homo sapiens): 21000 nM

CC(C)N(CCOc1ccc(Nc2nccc(-c3cccnc3)n2)cc1)C(C)C
IC50 (Homo sapiens): 4600 nM

FC(F)(F)c1cccc(Nc2nccc(-c3ccccn3)n2)c1
IC50: 2900 nM

CC(=O)Nc1ccc(Nc2nccc(-c3cccnc3)n2)cc1
IC50 (Homo sapiens): 3600 nM

c1cc(Nc2nccc(-c3cccs3)n2)cc(OCCn2ccnc2)c1
IC50 (Homo sapiens): 100 nM

Fc1cccc(Nc2nccc(-c3ccccn3)n2)c1
IC50 (Homo sapiens): 1000 nM

c1cncc(-c2ccnc(Nc3cccc(-n4ccnc4)c3)n2)c1
IC50 (Homo sapiens): 200 nM

c1cncc(-c2ccnc(Nc3ccc(-n4ccnc4)cc3)n2)c1
IC50 (Homo sapiens): 1300 nM

CC1CCN(c2ccc(Nc3nccc(-c4cccs4)n3)cc2)CC1
IC50 (Homo sapiens): 400 nM

NS(=O)(=O)c1ccc(Nc2nccc(-c3ccccn3)n2)cc1
IC50 (Homo sapiens): 4600 nM

Cc1cccc(Nc2nccc(-c3ccco3)n2)c1
IC50 (Homo sapiens): 2100 nM

CC1CCN(C(=O)COc2ccc(Nc3nccc(-c4ccncc4)n3)cc2)CC1
IC50 (Homo sapiens): 300 nM

CC(C)(C)c1ccc(Nc2nccc(-c3cccnc3)n2)cc1
IC50 (Homo sapiens): 600 nM

CCN(CC)CCOc1cccc(Nc2nccc(-c3ccccn3)n2)c1
IC50 (Homo sapiens): 1200 nM

CCN(CC)CCOc1ccccc1Nc1nccc(-c2cccnc2)n1
IC50 (Homo sapiens): > 6000 nM

Cc1cccc(Nc2nccc(-c3cccnc3)n2)c1
IC50 (Homo sapiens): 1500 nM

CCN(CC)c1ccc(Nc2nccc(-c3cc(C)oc3C)n2)cc1
IC50 (Homo sapiens): > 24000 nM

CCN(CC)c1ccc(Nc2nccc(-c3ccco3)n2)cc1
IC50 (Homo sapiens): 8700 nM

c1ccc(-c2ccnc(Nc3cccc(-n4ccnc4)c3)n2)nc1
IC50: 200 nM

CN(C)c1ccccc1Nc1nccc(-c2ccncc2)n1
IC50 (Homo sapiens): 36200 nM

COc1cccc(Nc2nccc(-c3sccc3C)n2)c1
IC50 (Homo sapiens): > 24000 nM

CC(=O)Nc1cccc(Nc2nccc(-c3ccccn3)n2)c1
IC50 (Homo sapiens): 300 nM

CN(c1ccccc1)c1nccc(-c2ccncc2)n1
IC50 (Homo sapiens): > 24000 nM

CC1CCN(c2ccc(Nc3nccc(-c4ccncc4)n3)cc2)CC1
IC50 (Homo sapiens): 600 nM

Nc1cccc(Nc2nccc(-c3cccnc3)n2)c1
IC50 (Homo sapiens): 500 nM

Cc1cccc(Nc2nccc(-c3cc(C)oc3C)n2)c1
IC50 (Homo sapiens): 28500 nM

COc1ccc(N(C)c2nccc(-c3ccncc3)n2)cc1
IC50 (Homo sapiens): > 24000 nM

c1ccc(-c2nccc(-c3ccncc3)n2)cc1
IC50 (Homo sapiens): 13900 nM

CC1CCN(c2ccc(Nc3nccc(-c4cccnc4)n3)cc2)CC1
IC50 (Homo sapiens): 500 nM
